Results from ChEMBL document CHEMBL1123892, “Renin inhibitors based on novel dipeptide analogues. Incorporation of the dehydrohydroxyethylene isostere at the scissile bond” (J Med Chem, 1987).

Key:
Renin = target: T1, Renin (Homo sapiens, UniProt P00797); assay: Inhibition of human renin
T1 sequence (P00797 whole entry): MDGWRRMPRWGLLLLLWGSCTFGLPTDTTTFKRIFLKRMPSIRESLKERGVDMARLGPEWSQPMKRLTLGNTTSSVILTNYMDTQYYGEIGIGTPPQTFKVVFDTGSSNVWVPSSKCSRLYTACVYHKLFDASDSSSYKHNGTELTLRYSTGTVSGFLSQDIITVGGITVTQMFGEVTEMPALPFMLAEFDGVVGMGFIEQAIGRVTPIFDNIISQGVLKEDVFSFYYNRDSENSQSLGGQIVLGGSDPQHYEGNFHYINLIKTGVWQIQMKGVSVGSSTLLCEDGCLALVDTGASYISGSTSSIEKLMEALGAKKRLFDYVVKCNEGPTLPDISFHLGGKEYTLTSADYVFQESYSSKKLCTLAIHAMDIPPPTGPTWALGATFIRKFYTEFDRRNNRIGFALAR
Outline: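 Purified human renal renin, 0.24 mGu, with pure human angiotensinogen (0.21 μM) at 37 °C in 0.135 M maleate pH 6.0 containing 3 mM EDTA, 1.4 mM PMSF, 0.44% BSA and 1% DMSO (final). At least three inhibitor concentrations bracketing the IC50 preincubated with enzyme 5 min, then 10.0 min reaction stopped by freezing. Angiotensin I read by RIA; IC50 by regression of percent inhibition.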

Renin (Homo sapiens) [1] = target: T2, Renin (Homo sapiens) (UniProt P00797); assay: Compound was evaluated for percent inhibition of renin at a concentration of 5E-8 M at 5 min pre-incubation time
T2 sequence (whole entry): T1 sequence (P00797 whole entry)
Outline: (§1)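 Purified human renal renin with pure human angiotensinogen (0.21 μM final) in 0.135 M maleate buffer pH 6.0, 3 mM EDTA, 1.4 mM PMSF, 0.44% BSA, 1% DMSO. Inhibitor at one fixed concentration, preincubated with renin 5 or 60 min at 37 °C before substrate addition. Reaction then ran 10.0 min, stopped by freezing. Angiotensin I measured by radioimmunoassay; percent inhibition reported.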

Renin (Homo sapiens) [2] = target: T2, Renin (Homo sapiens); assay: Compound was evaluated for percent inhibition of renin at a concentration of 5E-8 M at 60 min pre-incubation time; outline: as §1
Renin (Homo sapiens) [3] = target: T2, Renin (Homo sapiens); assay: Compound was evaluated for percent inhibition of renin at a concentration of 4E-7M at 5 min pre-incubation time; outline: as §1
Renin (Homo sapiens) [4] = target: T2, Renin (Homo sapiens); assay: Compound was evaluated for percent inhibition of renin at a concentration of 4E-7M at 60 min pre-incubation time; outline: as §1
Renin (Homo sapiens) [5] = target: T2, Renin (Homo sapiens); assay: Compound was evaluated for percent inhibition of renin at a concentration of 5e-8M at 60 min pre-incubation time; outline: as §1
Renin (Homo sapiens) [6] = target: T2, Renin (Homo sapiens); assay: Compound was evaluated for percent inhibition of renin at a concentration of 5e-8M at 5 min pre-incubation time; outline: as §1
Renin (Homo sapiens) [7] = target: T2, Renin (Homo sapiens); assay: Compound was evaluated for percent inhibition of renin at a concentration of 1E-8M at 5 min pre-incubation time; outline: as §1
Renin (Homo sapiens) [8] = target: T2, Renin (Homo sapiens); assay: Compound was evaluated for percent inhibition of renin at a concentration of 1E-8M at 60 min pre-incubation time; outline: as §1
Renin (Homo sapiens) [9] = target: T2, Renin (Homo sapiens); assay: Compound was evaluated for percent inhibition of renin at a concentration of 2.5*10e-8 M at 5 min pre-incubation time; outline: as §1
Renin (Homo sapiens) [10] = target: T2, Renin (Homo sapiens); assay: Compound was evaluated for percent inhibition of renin at a concentration of 2.5*10e-8 M at 60 min preincubation time; outline: as §1

| SMILES | IC50 (Renin) | further results |
| --- | --- | --- |
| CC(C)CNC(=O)[C@@](O)(CN=[N+]=[N-])C[C@H](O)[C@H](CC1CCCCC1)NC(=O)[C@H](Cc1cnc[nH]1)NC(=O)[C@H](Cc1ccccc1)NC(=O)OC(C)(C)C | 20 nM |  |
| CC(C)CCNC(=O)[C@](C)(O)C[C@H](O)[C@H](CC1CCCCC1)NC(=O)[C@H](Cc1c[nH]cn1)NC(=O)[C@H](Cc1ccccc1)NC(=O)OC(C)(C)C | 50 nM |  |
| C=C(C[C@H](O)[C@H](CC1CCCCC1)NC(=O)[C@H](C)NC(=O)[C@H](Cc1ccccc1)NC(=O)OC(C)(C)C)C(=O)NCCN(C)C | 400 nM |  |
| C=C(C[C@H](O)[C@H](CC1CCCCC1)NC(=O)C(Cc1c[nH]cn1)NC(=O)C(C)(O)c1ccccc1)C(=O)NCCC(C)C (stereo partly drawn) | 100 nM |  |
| C=C(C[C@H](O)[C@H](CC1CCCCC1)NC(=O)[C@H](C)NC(=O)[C@H](Cc1ccccc1)NC(=O)OC(C)(C)C)C(=O)NCC(C)(C)CN(C)C | 25 nM |  |
| CC(C)CCNC(=O)[C@@](C)(O)C[C@H](O)[C@H](CC1CCCCC1)NC(=O)[C@H](Cc1c[nH]cn1)NC(=O)[C@H](Cc1ccccc1)NC(=O)OC(C)(C)C | 5.5 nM |  |
| C=C(C[C@H](O)[C@H](CC1CCCCC1)NC(=O)[C@H](Cc1c[nH]cn1)NC(=O)[C@H](Cc1ccccc1)NC(=O)OC(C)(C)C)C(=O)NCC(C)C | 2 nM |  |
| CC(C)CNC(=O)[C@@](O)(CN)C[C@H](O)[C@H](CC1CCCCC1)NC(=O)[C@H](Cc1cnc[nH]1)NC(=O)[C@H](Cc1ccccc1)NC(=O)OC(C)(C)C | 35 nM |  |
| C=C(C[C@H](O)[C@H](CC1CCCCC1)NC(=O)[C@H](C)NC(=O)[C@H](Cc1ccccc1)NC(=O)OC(C)(C)C)C(=O)NCC1CCCCC1 | 50 nM | inhibition (Renin (Homo sapiens) [1]): 49%; inhibition (Renin (Homo sapiens) [2]): 53% |
| CC(C)CNC(=O)[C@](O)(CC(C)C)C[C@H](O)[C@H](CC1CCCCC1)NC(=O)[C@H](Cc1c[nH]cn1)NC(=O)[C@H](Cc1ccccc1)NC(=O)OC(C)(C)C | 30 nM |  |
| CC(C)CNC(=O)[C@](O)(CN)C[C@H](O)[C@H](CC1CCCCC1)NC(=O)[C@H](Cc1c[nH]cn1)NC(=O)[C@H](Cc1ccccc1)NC(=O)OC(C)(C)C | 15 nM |  |
| C=C(C[C@H](O)[C@H](CC1CCCCC1)NC(=O)[C@H](Cc1c[nH]cn1)NC(=O)[C@H](Cc1ccccc1)NC(=O)OC(C)(C)C)C(=O)NCC(C)(C)CN(C)C | 5 nM |  |
| C=C(C[C@H](O)[C@H](CC1CCCCC1)NC(=O)[C@H](CC(C)C)NC(=O)[C@H](Cc1ccccc1)NC(=O)OCC)C(=O)NCC(C)(C)CN(C)C | 10 nM |  |
| C=C(C[C@H](O)[C@H](CC(C)C)NC(=O)[C@H](C)NC(=O)[C@H](Cc1ccccc1)NC(=O)OC(C)(C)C)C(=O)N[C@H](O)CC(C)C | 6000 nM |  |
| C=C(C[C@H](O)[C@H](CC1CCCCC1)NC(=O)[C@H](C)NC(=O)[C@H](Cc1ccccc1)NC(=O)OC(C)(C)C)C(=O)NCCc1ccccc1 | 150 nM |  |
| C=C(C[C@H](O)[C@H](CC1CCCCC1)NC(=O)[C@H](Cc1c[nH]cn1)NC(=O)[C@H](Cc1ccccc1)NC(C)=O)C(=O)NCCC(C)C | 4 nM |  |
| CC(C)CNC(=O)[C@@](O)(CCl)C[C@H](O)[C@H](CC1CCCCC1)NC(=O)[C@H](Cc1c[nH]cn1)NC(=O)[C@H](Cc1ccccc1)NC(=O)OC(C)(C)C | 20 nM |  |

| SMILES | IC50 (Renin) | further results |
| --- | --- | --- |
| C=C(C[C@H](O)[C@H](CC(C)C)NC(=O)[C@H](C)NC(=O)[C@H](Cc1ccccc1)NC(=O)OC(C)(C)C)C(=O)NCCC(C)C | 200 nM |  |
| CC(C)CNC(=O)[C@](O)(CN=[N+]=[N-])C[C@H](O)[C@H](CC1CCCCC1)NC(=O)[C@H](Cc1cnc[nH]1)NC(=O)[C@H](Cc1ccccc1)NC(=O)OC(C)(C)C | 1 nM |  |
| C=C(C[C@H](O)[C@H](CC1CCCCC1)NC(=O)[C@H](C)NC(=O)[C@H](Cc1ccccc1)NC(=O)OC(C)(C)C)C(=O)NCC(C)C | 10 nM |  |
| C=C(C[C@H](O)[C@H](CC1CCCCC1)NC(=O)[C@H](CC(C)C)NC(=O)[C@H](Cc1ccccc1)NC(=O)OCC)C(=O)NCC(C)C | 5 nM |  |
| C=C(C[C@H](O)[C@H](CC(C)C)NC(=O)[C@H](C)NC(=O)[C@H](Cc1ccccc1)NC(=O)OC(C)(C)C)C(=O)NCC(C)C | 400 nM | inhibition (Renin (Homo sapiens) [3]): 48%; inhibition (Renin (Homo sapiens) [4]): 43% |
| C=C(C[C@H](O)[C@H](CC1CCCCC1)NC(=O)[C@H](Cc1c[nH]cn1)NC(=O)[C@H](CO)NC(=O)OC(C)(C)C)C(=O)NCCC(C)C | 2000 nM |  |
| C=C(C[C@H](O)[C@H](CC1CCCCC1)NC(=O)[C@H](CC(C)C)NC(=O)[C@H](Cc1ccccc1)NC(=O)OC(C)(C)C)C(=O)NCCC(C)C | 4 nM |  |
| C=C(C[C@H](O)[C@H](CC1CCCCC1)NC(=O)[C@H](C)NC(=O)[C@H](Cc1ccccc1)NC(=O)OC(C)(C)C)C(=O)NC | 50 nM | inhibition (Renin (Homo sapiens) [5]): 37%; inhibition (Renin (Homo sapiens) [6]): 44% |
| C=C(C[C@H](O)[C@H](CC1CCCCC1)NC(=O)[C@H](Cc1ccccc1)NC(=O)[C@H](Cc1ccccc1)NC(=O)OC(C)(C)C)C(=O)NCC(C)(C)CN(C)C | 8.5 nM |  |
| C=C(C[C@H](O)[C@H](CC1CCCCC1)NC(=O)[C@H](C)NC(=O)[C@H](Cc1ccccc1)NC(=O)OC(C)(C)C)C(=O)NCCC(C)C | 10 nM | inhibition (Renin (Homo sapiens) [7]): 38%; inhibition (Renin (Homo sapiens) [8]): 31% |
| C=C(C[C@H](O)[C@H](CC1CCCCC1)NC(=O)[C@H](Cc1c[nH]cn1)NC(=O)[C@H](Cc1ccccc1)NC(=O)OCC)C(=O)NCCC(C)C | 3 nM |  |
| CC(C)CCNC(=O)C1(C[C@H](O)[C@H](CC2CCCCC2)NC(=O)[C@H](C)NC(=O)[C@H](Cc2ccccc2)NC(=O)OC(C)(C)C)CO1 (stereo partly drawn) | 25 nM | inhibition (Renin (Homo sapiens) [9]): 66%; inhibition (Renin (Homo sapiens) [10]): 61% |
| CC(C)CNC(=O)[C@](O)(CCl)C[C@H](O)[C@H](CC1CCCCC1)NC(=O)[C@H](Cc1cnc[nH]1)NC(=O)[C@H](Cc1ccccc1)NC(=O)OC(C)(C)C | 0.8 nM |  |
| C=C(C[C@H](O)[C@H](CC1CCCCC1)NC(=O)[C@H](Cc1c[nH]cn1)NC(=O)[C@H](Cc1ccccc1)NC(=O)OC(C)(C)C)C(=O)NCCC(C)C | 1.5 nM |  |
| CNC(=O)C1(C[C@H](O)[C@H](CC2CCCCC2)NC(=O)[C@H](C)NC(=O)[C@H](Cc2ccccc2)NC(=O)OC(C)(C)C)CO1 (stereo partly drawn) | 40 nM |  |
| C=C(C[C@H](O)[C@H](CC1CCCCC1)NC(=O)[C@H](Cc1c[nH]cn1)NC(=O)[C@H](Cc1ccccc1)NC(=O)CC(C)(C)C)C(=O)NC | 2 nM |  |
